From ChEMBL document CHEMBL3046702, “Herbicidal, plant growth inhibitory, and cytotoxic activities of bismuthines containing aromatic heterocycles” (J Agric Food Chem, 2003)
The source made the active and inactive calls. The calls are words filed in the database; no cut-off is given here.

Legend:
[1] = system: Radical scavenging activity; experiment: Antioxidant activity assessed as DPPH free radical scavenging activity at 5 to 100 uM after 30 min by spectrophotometric analysis; type: functional
Procedure, shortened: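 DPPH reduction by the compounds was read spectrophotometrically at 517 nm after 30 min. 100% DMSO served as the blank and quercetin as the reference scavenger.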

Trifolium pratense [2] = experiment: Herbicidal activity against Trifolium pratense var. Kenland (red clover) assessed as inhibition of seed germination after 48 hr; type: functional, organism-based; details: read-out: I50
Lactuca sativa [3] = experiment: Herbicidal activity against Lactuca sativa var.Roman (lettuce) assessed as inhibition of seed germination after 48 hr; type: functional, organism-based; details: read-out: I50
Lolium multiflorum [4] = experiment: Herbicidal activity against Lolium multiflorum var. Gulf (Italian ryegrass) assessed as inhibition of seed germination after 48 hr; type: functional, organism-based; details: read-out: I50
Artemia salina = experiment: Toxicity in Artemia salina (brine shrimp) larvae assessed as mortality; type: organism-based; details: in vivo
Procedure, shortened: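 Brine shrimp lethality test on *Artemia salina* larvae, run across several concentrations up to a top level of 1000 µM. Mortality was scored at each concentration, and LC50 values in µM were derived from the concentration–mortality data.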

Phaseolus vulgaris = experiment: Herbicidal activity against Phaseolus vulgaris assessed as inhibition of mitochondrial oxygen uptake; type: functional, organism-based; details: read-out: I50
Trifolium pratense [5] = experiment: Herbicidal activity against Trifolium pratense var. Kenland (red clover) assessed as inhibition of seed respiration during germination after 72 hr by polarographic analysis; type: functional, organism-based
Procedure, shortened: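 Red clover seeds were exposed to the bismuthines during germination, with respiration followed over the imbibition time. Values were taken at 72 h as the concentration giving 50% inhibition of seed respiration, using means of three experiments.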

Lactuca sativa [6] = experiment: Herbicidal activity against Lactuca sativa var.Roman (lettuce) seedlings assessed as inhibition of seed germination at 5 uM after 48 hr; type: functional, organism-based
Lactuca sativa [7] = experiment: Herbicidal activity against Lactuca sativa var.Roman (lettuce) seedlings assessed as shoot length at 5 uM after 120 hr (reference value: 27 to 31 mm); type: functional, organism-based
Lactuca sativa [8] = experiment: Herbicidal activity against Lactuca sativa var.Roman (lettuce) seedlings assessed as root length at 5 uM after 120 hr (reference value: 18 to 19 mm); type: functional, organism-based
Lolium multiflorum [9] = experiment: Herbicidal activity against Lolium multiflorum var. Gulf (Italian ryegrass) seedlings assessed as shoot length rate at 1 uM after 48 hr relative to control; type: functional, organism-based
Procedure, shortened: (§1)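 Italian ryegrass seedlings grown with 0, 0.5, 1, 3, 5, 7.5 or 10 µM of each bismuthine. Shoot and root lengths were measured at 48 h and expressed as a percentage of the average untreated control length.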

Lactuca sativa [10] = experiment: Herbicidal activity against Lactuca sativa var.Roman (lettuce) seedlings assessed as seed germination rate at 7.5 uM after 48 hr relative to control; type: functional, organism-based
Lolium multiflorum [11] = experiment: Herbicidal activity against Lolium multiflorum var. Gulf (Italian ryegrass) seedlings assessed as root length rate at 7.5 uM after 48 hr relative to control; type: functional, organism-based; procedure, shortened: as §1
Lactuca sativa [12] = experiment: Herbicidal activity against Lactuca sativa var.Roman (lettuce) seedlings assessed as seed germination rate at 5 uM after 48 hr relative to control; type: functional, organism-based
Lolium multiflorum [13] = experiment: Herbicidal activity against Lolium multiflorum var. Gulf (Italian ryegrass) assessed as inhibition of seed respiration during germination after 72 hr by polarographic analysis; type: functional, organism-based
Lolium multiflorum [14] = experiment: Herbicidal activity against Lolium multiflorum var. Gulf (Italian ryegrass) seedlings assessed as shoot length rate at 10 uM after 48 hr relative to control; type: functional, organism-based; procedure, shortened: as §1
Lactuca sativa [15] = experiment: Herbicidal activity against Lactuca sativa var.Roman (lettuce) seedlings assessed as seed germination rate at 10 uM after 48 hr relative to control; type: functional, organism-based
Lolium multiflorum [16] = experiment: Herbicidal activity against Lolium multiflorum var. Gulf (Italian ryegrass) seedlings assessed as root length rate at 5 uM after 48 hr relative to control; type: functional, organism-based; procedure, shortened: as §1
Lolium multiflorum [17] = experiment: Herbicidal activity against Lolium multiflorum var. Gulf (Italian ryegrass) seedlings assessed as root length rate at 1 uM after 48 hr relative to control; type: functional, organism-based; procedure, shortened: as §1
Lolium multiflorum [18] = experiment: Herbicidal activity against Lolium multiflorum var. Gulf (Italian ryegrass) seedlings assessed as shoot length rate at 5 uM after 48 hr relative to control; type: functional, organism-based; procedure, shortened: as §1
Lolium multiflorum [19] = experiment: Herbicidal activity against Lolium multiflorum var. Gulf (Italian ryegrass) seedlings assessed as root length rate at 0.5 uM after 48 hr relative to control; type: functional, organism-based; procedure, shortened: as §1
Lactuca sativa [20] = experiment: Herbicidal activity against Lactuca sativa var.Roman (lettuce) seedlings assessed as root length at 25 uM after 120 hr (reference value: 18 to 19 mm); type: functional, organism-based
Lactuca sativa [21] = experiment: Herbicidal activity against Lactuca sativa var.Roman (lettuce) seedlings assessed as shoot length at 10 uM after 120 hr (reference value: 27 to 31 mm); type: functional, organism-based
Lactuca sativa [22] = experiment: Herbicidal activity against Lactuca sativa var.Roman (lettuce) seedlings assessed as root length at 75 uM after 120 hr (reference value: 18 to 19 mm); type: functional, organism-based
Lolium multiflorum [23] = experiment: Herbicidal activity against Lolium multiflorum var. Gulf (Italian ryegrass) seedlings assessed as shoot length rate at 3 uM after 48 hr relative to control; type: functional, organism-based; procedure, shortened: as §1
Lolium multiflorum [24] = experiment: Herbicidal activity against Lolium multiflorum var. Gulf (Italian ryegrass) seedlings assessed as shoot length rate at 7.5 uM after 48 hr relative to control; type: functional, organism-based; procedure, shortened: as §1
Lactuca sativa [25] = experiment: Herbicidal activity against Lactuca sativa var.Roman (lettuce) seedlings assessed as root length at 10 uM after 120 hr (reference value: 18 to 19 mm); type: functional, organism-based
Physalis ixocarpa = experiment: Herbicidal activity against Physalis ixocarpa assessed as inhibition of seed respiration during germination after 72 hr by polarographic analysis; type: functional, organism-based
Trifolium pratense [26] = experiment: Herbicidal activity against Trifolium pratense var. Kenland (red clover) seedlings assessed as partial inhibition of hypocotyle growth up to 15 uM after 48 hr; type: functional, organism-based
Lactuca sativa [27] = experiment: Herbicidal activity against Lactuca sativa var.Roman (lettuce) seedlings assessed as seed germination rate at 1 uM after 48 hr relative to control; type: functional, organism-based
Lolium multiflorum [28] = experiment: Herbicidal activity against Lolium multiflorum var. Gulf (Italian ryegrass) seedlings assessed as root length rate at 3 uM after 48 hr relative to control; type: functional, organism-based; procedure, shortened: as §1
Lactuca sativa [29] = experiment: Herbicidal activity against Lactuca sativa var.Roman (lettuce) seedlings assessed as growth inhibition at 5 uM after 120 hr; type: functional, organism-based
Lactuca sativa [30] = experiment: Herbicidal activity against Lactuca sativa var.Roman (lettuce) seedlings assessed as shoot length at 75 uM after 120 hr (reference value: 27 to 31 mm); type: functional, organism-based
Lactuca sativa [31] = experiment: Herbicidal activity against Lactuca sativa var.Roman (lettuce) seedlings assessed as root length at 50 uM after 120 hr (reference value: 18 to 19 mm); type: functional, organism-based
Lactuca sativa [32] = experiment: Herbicidal activity against Lactuca sativa var.Roman (lettuce) seedlings assessed as partial inhibition of hypocotyle growth up to 10 uM after 48 hr; type: functional, organism-based
Lactuca sativa [33] = experiment: Herbicidal activity against Lactuca sativa var.Roman (lettuce) seedlings assessed as seed germination rate at 3 uM after 48 hr relative to control; type: functional, organism-based
[34] = system: Radical scavenging activity; experiment: Antioxidant activity assessed as DPPH free radical scavenging activity at 5 to 100 uM after 30 min by TLC autographic assay; type: functional
Lolium multiflorum [35] = experiment: Herbicidal activity against Lolium multiflorum var. Gulf (Italian ryegrass) seedlings assessed as shoot length rate at 0.5 uM after 48 hr relative to control; type: functional, organism-based; procedure, shortened: as §1
Lolium multiflorum [36] = experiment: Herbicidal activity against Lolium multiflorum var. Gulf (Italian ryegrass) seedlings assessed as root length rate at 10 uM after 48 hr relative to control; type: functional, organism-based; procedure, shortened: as §1
Lactuca sativa [37] = experiment: Herbicidal activity against Lactuca sativa var.Roman (lettuce) seedlings assessed as seed germination rate at 0.5 uM after 48 hr relative to control; type: functional, organism-based

In the case of O=c1c(O)c(-c2ccc(O)c(O)c2)oc2cc(O)cc(O)c12, the Activity [1] is reported as “Active”.

Work on “TRIS(1-METHYL-2-PYRROLYL)BISMUTH [listing 1 of 2 here]” yielded an IC50 (Trifolium pratense [2]) of 7.5 µM, an IC50 (Lactuca sativa [3]) of 34 µM and an IC50 (Lolium multiflorum [4]) of 33.8 µM. For the same molecule, the LC50 (Artemia salina) was 638 µM, the IC50 (Phaseolus vulgaris) was 17.1 µM and the IC50 (Trifolium pratense [5]; read-out: I50) was 8.4 µM.

For “TRIS(1-METHYL-2-PYRROLYL)BISMUTH [listing 2 of 2 here]”, the inhibition (Lactuca sativa [6]) was “Active”, the Activity (Lactuca sativa [7]) was 29 mm and the Activity (Lactuca sativa [8]) was 30 mm. The Activity (Lolium multiflorum [9]) was 84%, the Activity (Lactuca sativa [10]) was 65% and the Activity (Lolium multiflorum [11]) was 60%. The Activity [1] was “Active”, the Activity (Lactuca sativa [12]) was 76% and the inhibition (Lolium multiflorum [13]) was “inactive”. It also gave an Activity (Lolium multiflorum [14]) of 28%, an Activity (Lactuca sativa [15]) of 60% and an Activity (Lolium multiflorum [16]) of 46%. It also gave an Activity (Lolium multiflorum [17]) of 78%, an Activity (Lolium multiflorum [18]) of 66% and an Activity (Lolium multiflorum [19]) of 112%. It also gave an Activity (Lactuca sativa [20]) of 0 mm, an Activity (Lactuca sativa [21]) of 9 mm and an Activity (Lactuca sativa [22]) of 0 mm. It also gave an Activity (Lolium multiflorum [23]) of 82%, an Activity (Lolium multiflorum [24]) of 64% and an Activity (Lactuca sativa [25]) of 11 mm. The inhibition (Physalis ixocarpa) was “Active”, the “growth inhibition (GI)” value (Trifolium pratense [26]) was “Active” and the Activity (Lactuca sativa [27]) was 85%. The Activity (Lolium multiflorum [28]) was 76%, the inhibition (Lactuca sativa [29]) was 30% and the Activity (Lactuca sativa [30]) was 0 mm. For the same molecule, the Activity (Lactuca sativa [31]) was 0 mm, the “growth inhibition (GI)” value (Lactuca sativa [32]) was “Active” and the Activity (Lactuca sativa [33]) was 80%. For the same molecule, the Activity [34] was “inactive”, the inhibition (Trifolium pratense [5]) was “Dose-dependent effect” and the Activity (Lolium multiflorum [35]) was 93%. It also gave an Activity (Lolium multiflorum [36]) of 34% and an Activity (Lactuca sativa [37]) of 85%.
